From PMC10570058 (Nucleic Acids Research, 2023)
One block for each compound: values may come before it.

Tests used:
[1] = test system: Polθ ATPase domain binding to ssDNA; experiment: Microscale thermophoresis
[2] = test system: Polθ-ATPase domain; experiment: Thermal stability assay; type: binding; conditions: 500 μM compound vs DMSO
[3] = test system: Polθ recruitment to ssDNA in U2OS cells; experiment: Laser micro-irradiation and immunofluorescence, Polθ recruitment to ssDNA; type: cell-based, human; conditions: 200 μM, 24 h, U2OS POLQ KO cells expressing Myc-Polθ
[4] = test system: RPE1 TP53−/−BRCA1−/− cells; experiment: DNA fiber assay with S1 nuclease digestion; type: cell-based; conditions: 200 μM NVB vs vehicle
Procedure, shortened: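 Cells (F12, 10% FBS) seeded 24 h, pulsed with 200 μM CldU for 30 min, washed, then 100 μM IdU for 2 h with test compound (200 μM) or DMSO added alongside. CSK permeabilisation 10 min RT. Nuclei were treated with 10 U/ml S1 nuclease (pH 4.6 buffer) for 30 min at 37°C or left undigested. Agarose-plug extraction was used, and ≥200 IdU tracks were scored per treatment (Mann–Whitney).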

[5] = target: Polθ ATPase domain (human) (UniProt O75417); experiment: mass photometry

Sequence of Polθ ATPase domain (O75417 67-894): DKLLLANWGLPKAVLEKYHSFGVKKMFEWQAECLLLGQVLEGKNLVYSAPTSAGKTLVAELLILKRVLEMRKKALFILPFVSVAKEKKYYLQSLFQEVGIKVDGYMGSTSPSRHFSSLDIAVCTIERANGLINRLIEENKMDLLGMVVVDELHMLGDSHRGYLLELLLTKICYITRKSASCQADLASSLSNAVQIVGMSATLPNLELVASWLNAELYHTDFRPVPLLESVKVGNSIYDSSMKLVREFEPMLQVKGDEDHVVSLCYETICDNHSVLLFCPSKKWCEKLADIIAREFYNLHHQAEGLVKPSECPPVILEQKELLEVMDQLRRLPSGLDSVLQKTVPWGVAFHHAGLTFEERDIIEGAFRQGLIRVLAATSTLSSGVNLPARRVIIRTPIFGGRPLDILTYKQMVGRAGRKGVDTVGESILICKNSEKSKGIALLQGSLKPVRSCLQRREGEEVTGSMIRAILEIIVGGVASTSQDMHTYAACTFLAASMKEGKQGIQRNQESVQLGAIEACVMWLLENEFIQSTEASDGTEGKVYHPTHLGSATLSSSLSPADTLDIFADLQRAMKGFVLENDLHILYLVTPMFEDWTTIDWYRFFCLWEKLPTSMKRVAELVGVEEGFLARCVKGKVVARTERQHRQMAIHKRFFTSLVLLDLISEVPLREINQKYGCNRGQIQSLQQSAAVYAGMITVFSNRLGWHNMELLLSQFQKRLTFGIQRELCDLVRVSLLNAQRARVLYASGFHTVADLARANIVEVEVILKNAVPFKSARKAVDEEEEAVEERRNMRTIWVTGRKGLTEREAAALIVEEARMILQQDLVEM

- Effect on Polθ binding to ssDNA ([1]; 2000 μM AMP-PNP, MST buffer with 5 mM MgCl2): unable to block
Compound: Nc1ncnc2c1ncn2[C@@H]1O[C@H](COP(=O)(O)OP(=O)(O)NP(=O)(O)O)[C@@H](O)[C@H]1O [AMP-PNP]

- Effect on Polθ binding to ssDNA ([1]; NVB 100-2000 μM in MST buffer, 120 mM KCl): dose-dependent inhibition
- Change in the scattering peak maximum [2]: +2 °C
Compound: CO[C@@H]1[C@@H](OC(N)=O)[C@@H](O)[C@H](Oc2ccc3c(O)c(NC(=O)c4ccc(O)c(CC=C(C)C)c4)c(=O)oc3c2C)OC1(C)C [NVB, Novobiocin]
- Polθ blocked from being recruited to damage sites [3]: ~96%
- IdU track lengths following S1 nuclease treatment [4]: dramatic shortening

- stoichiometry N [5]: 4
Compound: Polθ ATPase domain (from UniProt O75417 67-894) (domain or fragment)
